# Results: PubChem BioAssay
# Active and inactive are the calls of the source. Cut-off read from the data, not from the text of the source, unless noted: active = inhibition above about 30%; inactive = the rest.
# Experiments:
# [1] = reduced viability of SK-BR-3 breast cancer cells – cell-based, 24 h, human, pilot screen (AID 572;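 active = viability at or below 10% of carrier control in both of two separate runs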;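 note: compound exposure lasted between 18 and 24 h rather than exactly 24 h; 100% = carrier-treated control wells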); details: SK-BR-3 viability, CellTiter-Glo luminescence, at 10 µM, stronger effect = lower value
# [2] = HUVEC growth inhibition – cell-based, human, primary screen (AID 575;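 active = viability at or below 30% in both replicate assays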;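 note: 100% = median of untreated cell wells with 0.1% DMSO on each plate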); details: HUVEC proliferation, CellTiter-Glo luminescence, 72 h; at 10 µM; stronger effect = lower value
# Method in brief: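 Test system: primary human umbilical vein endothelial cells. Quantity: 1250 cells/well. Compound: single 10 µM dose, 0.1% DMSO, from 5x medium stock. Timing: 72 h treatment at 37 °C. Detection: ATP-based CellTiter-Glo luminescent read. Benchmarks: vehicle and MePR control wells. Format: 384-well plates coated with collagen.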
# [3] = MRP1 drug-resistance reversers in H69AR cells – cell-based, doxorubicin co-treatment, pilot screen (AID 601;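 active = viability loss from added drug above about 55%, and viability with drug at most 40%, in both replicates, limit read from the data, passing the limit was not always enough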); details: CellTiter-Glo, 72 h, at 10 µM; for differential viability (reversal): stronger effect = higher value
# [4] = yeast transport mutant growth inhibition pilot in 384-well plates, post-Golgi transport modulator project (AID 636; in the data active = inhibition above about 31%); details: absorbance 615 nm, about 18 h, stronger effect = higher value
# [5] = growth suppression of yeast trafficking mutant, preliminary HTS, modulators of trafficking downstream of Golgi apparatus project, 1536-format plate, OD 615 nm (AID 637); details: yeast transport mutant growth, absorbance 615 nm, 18 h; stronger effect = higher value
# [6] = H69AR cells + 2 uM doxorubicin, measured here: viability with 2 uM doxorubicin, stronger effect = lower value
# [7] = H69AR cells, compound alone cytotoxicity
SMILES,viability [1],viability [2],differential viability (reversal) ([3]; H69AR cells + 2 uM doxorubicin),"viability [3, 6]","viability [3, 7]",inhibition [4],inhibition [5]
COc1ccccc1NC(=O)C1=C(C)NC(SCC(=O)c2ccc(C)cc2)=C(C#N)C1c1ccco1 (stereo unspecified),81% (inactive),72.5% (inactive),0.78% (inactive),16.8%,17.6%,1.1% (inactive),-3.64% (inactive)
COc1ccc2c(c1OC)C(=O)O[C@@H]2[C@H]1c2c(cc3c(c2OC)OCO3)CCN1C,98% (inactive),80.8% (inactive),-52.2% (inactive),84.1%,31.9%,-6.36% (inactive),-3.5% (inactive)
COc1ccccc1C(=O)NCC(c1cccnc1)N(C)C (stereo unspecified),108% (inactive),96% (inactive),,,,-7.12% (inactive),-1.27% (inactive)
CN1CCN(c2ccc(Cl)cc2NC(=O)c2cccc(S(=O)(=O)N(C)C)c2)CC1,93% (inactive),71.6% (inactive),43.3% (inactive),24.6%,67.9%,-5.47% (inactive),1.27% (inactive)
Cn1c(=O)cc(OCCCC(=O)Nc2ccc3c(c2)OCCO3)c2ccccc21,101% (inactive),85.1% (inactive),-5.2% (inactive),70.7%,65.5%,-1.04% (inactive),-6.39% (inactive)
Cc1cc(C(=O)COc2cccc3cccnc23)c(C)n1C,95% (inactive),80.9% (inactive),-11.7% (inactive),70.8%,59.1%,-2.67% (inactive),-3.64% (inactive)
COc1ccc(-c2ccc(-c3noc(-c4cccs4)n3)c(OC)n2)cc1,77% (inactive),98.8% (inactive),-5.54% (inactive),70.1%,64.6%,-7.43% (inactive),-8.73% (inactive)
O=C(Cn1c(=O)oc2ccccc21)Nc1ccc(S(=O)(=O)N2CCCCC2)cc1,106% (inactive),89.2% (inactive),5.17% (inactive),59.9%,65.1%,1.92% (inactive),-2.58% (inactive)
CCCCC(=O)O[C@H]1CC[C@H]2[C@@H]3CCc4cc(O)ccc4[C@H]3CC[C@]12C,82% (inactive),1.94% (active),13.5% (inactive),6.17%,19.7%,4.81% (inactive),8.33% (inactive)
CCCSc1ccc2nc(NC(=O)OC)[nH]c2c1,95% (inactive),43.2% (inactive),-28.6% (inactive),48.9%,20.3%,-1.56% (inactive),0.17% (inactive)
Cc1cc(CN2CCN(CCC#N)CC2)c(O)c(C2(C)CCCCC2)c1,106% (inactive),54.2% (inactive),-12.2% (inactive),77.1%,64.9%,1.1% (inactive),39.4% (active)
COc1cc(/C=C/C(=O)CC(=O)/C=C/c2ccc(O)c(OC)c2)ccc1O,116% (inactive),56.8% (inactive),1.03% (inactive),2.06%,3.09%,-2.34% (inactive),3.5% (inactive)
CC(=O)O[C@]1(C(C)=O)CC[C@H]2[C@@H]3C=C(Cl)C4=CC(=O)CC[C@]4(C)[C@H]3CC[C@@]21C,104% (inactive),93.2% (inactive),-23.2% (inactive),54.4%,31.2%,-1.3% (inactive),-2.5% (inactive)
COc1ccc(CCN(C)CCCC(C#N)(c2ccc(OC)c(OC)c2)C(C)C)cc1OC (stereo unspecified),73% (inactive),66.8% (inactive),,,,-2.34% (inactive),-0.5% (inactive)
N#Cc1cc2ccc(N3CCOCC3)cc2cc1C#N,85% (inactive),4.27% (active),-33.5% (inactive),76.9%,43.4%,-0.91% (inactive),-3% (inactive)
C=CCOc1ccc(CN(C)CC(=O)N(CC(C)C)c2c(N)n(CC(C)C)c(=O)[nH]c2=O)cc1,99% (inactive),99.6% (inactive),,,,-6.16% (inactive),2% (inactive)
CCOC(=O)Nc1ccc2c(c1)N(C(=O)CCN1CCOCC1)c1ccccc1S2,78% (inactive),97% (inactive),-11.3% (inactive),76%,64.7%,-5.07% (inactive),-2.55% (inactive)
N#C/C(=C\c1ccc(O)c(O)c1)C(=O)NCCCc1ccccc1,88% (inactive),43.4% (inactive),-33.4% (inactive),78%,44.6%,1.04% (inactive),5.5% (inactive)
CC(=O)[C@@]1(O)CC[C@H]2[C@@H]3C[C@H](C)C4=CC(=O)CC[C@]4(C)[C@H]3CC[C@@]21C,106% (inactive),73.9% (inactive),-15.6% (inactive),18%,2.32%,-1.43% (inactive),-2.67% (inactive)
C=CCSc1nnc2n(CCc3ccccc3)c(=O)c3c4c(sc3n12)COC(C)(C)C4,124% (inactive),72.5% (inactive),33.1% (inactive),13.8%,47%,-4.38% (inactive),1.13% (inactive)
